# Bioassay records (PubChem BioAssay)
# Hits are enriched below; roughly 1.3% of the tested compounds scored in any of these assays.
# Casp6 inh: blocks human caspase-6 cleavage activity | P55212 | inhibition, % at 12.5 µM | purified caspase-6, Z-VEID-R110 cleavage fluorescence | 0.53% of 350,000 active;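 active = mean inhibition across replicates at least about 35%, with every replicate also reaching that limit, limit read from the data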
# Target sequence (P55212 24-179 limits assumed): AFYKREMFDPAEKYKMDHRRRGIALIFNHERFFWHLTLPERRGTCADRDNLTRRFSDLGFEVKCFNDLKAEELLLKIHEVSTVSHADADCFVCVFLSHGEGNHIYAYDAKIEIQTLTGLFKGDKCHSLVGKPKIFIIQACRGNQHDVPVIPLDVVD
# Target sequence (P55212 194-293 limits assumed): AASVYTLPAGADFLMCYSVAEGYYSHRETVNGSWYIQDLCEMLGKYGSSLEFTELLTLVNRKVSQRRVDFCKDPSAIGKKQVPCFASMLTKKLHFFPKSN
# TDP2 absorb: TDP2 (human) inhibition, absorbance primary screen; recombinant TDP2, T5PNP hydrolysis, p-nitrophenol absorbance 415 nm; O95551; 0.34% of 370,000 active; AID 720702; inhibition, % at 12.8 µM;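 active = inhibition above the mean of all tested compounds plus 3 SD, set per campaign, cut at about 25% in these data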
#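 Assay system: Recombinant human TDP2 | Quantity: 120 nM TDP2 per well | Incubation: 2 h at 37 °C | Signal: Epi absorbance | Evaluation: Percent inhibition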
# UCH37 DUB inh: human UCH37 deubiquitinating enzyme inhibition | inhibition, % (test concentration not listed) | 0.33% of 330,000 active | purified proteasome/UCH37, Ub-AMC cleavage fluorescence;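 active = mean inhibition over replicate wells above about 20%, limit read from the data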
# Target sequence (Q9Y5K5 whole entry, looked up): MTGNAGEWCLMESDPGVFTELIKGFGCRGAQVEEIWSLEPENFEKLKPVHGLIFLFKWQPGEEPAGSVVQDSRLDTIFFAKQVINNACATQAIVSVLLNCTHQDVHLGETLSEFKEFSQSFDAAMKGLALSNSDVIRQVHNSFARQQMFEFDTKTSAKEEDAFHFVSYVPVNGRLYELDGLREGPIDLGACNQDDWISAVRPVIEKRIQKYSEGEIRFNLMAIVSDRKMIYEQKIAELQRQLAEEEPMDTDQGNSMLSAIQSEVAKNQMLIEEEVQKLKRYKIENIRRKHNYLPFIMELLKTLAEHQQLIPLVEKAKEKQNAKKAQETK
#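 Reagent: Ub-AMC substrate; assay system: Proteasome-associated human UCH37 deubiquitinase; controls: no-proteasome and no-compound wells; read-out: % inhibition of Ub-AMC cleavage fluorescence; timing: 30 min preincubation with enzyme, 25 min cleavage at room temperature; signal: AMC fluorescence from Ub-AMC cleavage, excitation 355 nm, emission 460 nm; buffer or medium: Tris-HCl pH 7.4 plus ovalbumin, ATP-MgCl2, DTT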
# LEDGF integ inh: blocks HIV-1 LEDGF/p75-dependent DNA integration; TR-FRET IN-LEDGF/p75 DNA integration, Eu/Cy5; inhibition, % at 3.7 µM; AID 743269; 0.64% of 370,000 active;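 active = inhibition above the screen-wide mean plus 3 SD, cut at about 13% in these data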;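 also: signal is the Cy5 over europium emission ratio at 671 and 618 nm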
# NSD2 HMT inh: blocks human histone methyltransferase NSD2; O96028; NSD2 peptide methylation, AlphaScreen, 120 min; inhibition, % at 12.5 µM; 0.54% of 310,000 active; AID 743445; in the data active = inhibition above about 50%
# TDP2 inh conf: confirmation of human TDP2 inhibitors | shares compounds with TDP2 absorb | recombinant human TDP2, absorbance read-out | inhibition, % at 12.8 µM | 22% of 1,100 active; in the data active = inhibition above about 25%
# IN multimer up: counter-screen for LEDGF/p75 integration inhibitors: HIV-1 integrase multimerization activators. 17% of 2,000 active. AID 1053131. activation, % at 7.7 µM. shares compounds with LEDGF integ inh. TR-FRET HIV-1 integrase multimerization, biochemical; in the data active = activation above about 8.9%
# TR-FRET interf: counter-screen for LEDGF/p75 integration inhibitors: TR-FRET optical interference | shares compounds with LEDGF integ inh | TR-FRET optical interference counterscreen, HIV-1 IN multimerization | inhibition, % at 7.7 µM | 2,000 tested, under 10 active;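 active = inhibition above the mean over all tested compounds plus 3 SD, which no compound reached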
# LEDGF integ conf: confirmation of HIV-1 LEDGF/p75-dependent integration inhibitors; shares compounds with LEDGF integ inh; TR-FRET LEDGF/p75-dependent HIV-1 integration, biochemical; inhibition, % at 3.7 µM; 36% of 2,000 active; AID 1053136; in the data active = inhibition above about 14%
# Hits are given with their value; . = inactive; / = no result given.
SMILES,Casp6 inh,TDP2 absorb,UCH37 DUB inh,LEDGF integ inh,NSD2 HMT inh,TDP2 inh conf,IN multimer up,TR-FRET interf,LEDGF integ conf
O=c1cc(-c2ccc(Cl)c(Cl)c2)[nH][nH]1,/,57,.,15,.,.,.,.,14
O=C(CCc1nc(-c2ccc(Cl)cc2)no1)OCc1ccc(Br)cc1,/,40,.,16,/,.,.,.,.
COc1cccc(C(c2c(C)[nH]n(-c3ccccc3)c2=O)c2c(C)[nH]n(-c3ccccc3)c2=O)c1OC,/,89,.,21,.,32,.,.,.
CN1CCN(CCCNC(=O)C2CCN(c3nnc(-n4cccc4)s3)CC2)CC1,/,.,.,.,.,/,/,/,/
CN(C)c1cccc2c1c(NS(=O)(=O)c1cn(C)cn1)nn2C,52,44,.,15,78,32,.,.,.
COc1cc(C=NNC(=O)c2ccc(C)nc2)ccc1OC(=O)c1ccc2c(c1)OCO2,/,/,.,/,/,/,/,/,/
O=c1[nH][nH]c(C(F)(F)F)c1C=NN1CCOCC1,/,/,.,/,/,/,/,/,/
CC(Nc1cccc2ccccc12)C(=O)N/N=C/c1ccc([N+](=O)[O-])cc1 (configuration not stated),/,31,/,16,.,.,.,.,.
COc1ccc(CN(C)C(=O)c2cc(S(=O)(=O)NCc3ccccc3)ccc2C)c(OC)c1,.,.,.,.,.,/,/,/,/
NC(=NS(=O)(=O)c1ccccc1)c1ccc([N+](=O)[O-])cc1,/,/,.,/,/,/,/,/,/
O=c1cc(-c2ccccc2)[nH]n1-c1ccccc1,.,76,.,37,.,.,.,.,.
CCOc1ccc(S(=O)(=O)Nc2cc(SCC(=O)O)c(O)c3ccccc23)cc1,88,66,.,25,/,55,.,.,43
O=C(NN=Cc1ccc(COc2ccc(Br)cc2)o1)c1ccco1,/,/,.,/,/,/,/,/,/
Nn1cnnc1N/N=C/c1cc(Br)cc(Br)c1O,/,54,/,44,/,.,.,.,.
CC(/C=C/c1ccccc1)=NNc1ccccc1[N+](=O)[O-],/,/,.,/,/,/,/,/,/
Cc1ccccc1C(=O)Nc1ccc(C(=O)NN=Cc2ccc(O)c(Br)c2)cc1,/,/,.,/,/,/,/,/,/
O=C(O)CN1C(=O)/C(=C\c2ccccc2OCc2ccc(Cl)cc2)SC1=S,.,.,/,.,.,/,/,/,/
Cc1cccc(N(CC(=O)NN=Cc2ccccc2C(=O)O)S(C)(=O)=O)c1C,/,/,.,/,/,/,/,/,/
CC1CCN(c2ccc(/C=N\Nc3nncn3N)cc2[N+](=O)[O-])CC1,/,79,/,47,.,.,.,.,.
CCN(CCO)c1ccc(NC(=S)Nc2cccc(S(=O)(=O)N(C)C)c2)cc1,.,36,.,24,.,.,.,.,.
CCOc1ccccc1C=NNC(=O)CNC(=O)COc1ccccc1,/,/,.,/,/,/,/,/,/
O=C1CC(c2ccccc2)=NN1c1ccccc1,.,65,.,21,.,.,.,.,.
O=c1cc(-c2cccc([N+](=O)[O-])c2)[nH][nH]1,/,71,.,22,.,.,.,.,.
CC(C)(C)c1ccc(/C=N/Nc2nncn2N)cc1,.,67,/,39,.,.,.,.,.
Cc1ccc(N(CC(=O)NC2CCCCC2)S(=O)(=O)c2c(C)noc2C)cc1,.,29,.,21,.,.,.,.,.
SMILES,Casp6 inh,TDP2 absorb,UCH37 DUB inh,LEDGF integ inh,NSD2 HMT inh,TDP2 inh conf,IN multimer up,TR-FRET interf,LEDGF integ conf
O=C(CCN1C(=O)/C(=C/c2ccco2)SC1=S)Nc1ccc(O)cc1C(=O)O,70,27,.,78,.,.,19,.,46
CC1(C(=O)NS(=O)(=O)C2CC2)CCCN(C(=O)COc2ccc(Cl)cc2Cl)C1 (configuration not stated),.,.,/,.,.,/,/,/,/
CCOc1cc(/C=C2\C(=O)N(CCC#N)N=C2C)ccc1OCC(N)=O,.,77,.,15,.,.,.,.,.
O=C(COc1ccc(S(=O)(=O)NC2CCCCC2)cc1Cl)Nc1ccc2c(c1)OCO2,/,.,.,.,.,/,/,/,/
COC(=O)C1C(O)=C(C=Nc2ccc(N)cc2)C(=O)CC1(C)C (configuration not stated),/,54,.,40,.,.,.,.,.
COc1ccccc1N(/N=C1\Sc2ccccc2C1=O)C(C)=O,.,28,/,17,.,45,.,.,23
CCOC(=O)NN=Cc1cn(Cc2ccc(F)cc2)c2ccccc12,/,/,.,/,/,/,/,/,/
COc1cc(N)c2ncccc2c1OC,.,46,.,27,.,.,.,.,.
NC(=O)C1CCN(C2=C(NS(=O)(=O)c3ccccc3)C(=O)c3ccccc3C2=O)CC1,.,.,.,.,.,/,/,/,/
Cc1ccsc1C=NN1CCN(c2ccccn2)CC1,/,/,.,/,/,/,/,/,/
Nc1ccc(N2CCCCC2)c2nonc12,.,82,21,56,83,89,.,.,67
Nc1nonc1-n1nnc(C(=O)NN=Cc2cccc(Cl)c2)c1CSc1ccccc1,/,/,.,/,/,/,/,/,/
COc1ccc(NC(=O)Nc2ccc(O)c3ccccc23)cc1,.,45,.,15,.,.,.,.,.
O=C(Cc1ccc(Br)c2ccccc12)NN=Cc1ccccn1,/,/,.,/,/,/,/,/,/
Cc1ccc(S(=O)(=O)/N=C2/NC(=O)/C(=C\c3ccccc3)S2)cc1,.,.,.,.,.,/,/,/,/
COc1ccc(C=NNC(=O)c2cc(C)on2)c2ccccc12,/,/,.,/,/,/,/,/,/
COc1ccc(OC)c(S(=O)(=O)Nc2ccc(O)c3ccccc23)c1,/,41,.,23,.,.,.,.,.
CC(C)(C)c1cc(=O)n(-c2ccccc2)[nH]1,.,85,.,22,.,89,.,.,.
COc1ccc(-c2cc(=O)[nH][nH]2)cc1,/,61,.,15,.,.,.,.,.
NC(=O)c1sc2nc3c(c(-c4ccco4)c2c1N)CCC3,.,26,.,43,.,.,.,.,.
COc1cccc(C(c2c(C)[nH]n(-c3ccccc3)c2=O)c2c(C)[nH]n(-c3ccccc3)c2=O)c1O,.,80,.,23,.,.,.,.,.
COc1ccc(C2C(C(=O)c3ccco3)=C(O)C(=O)N2c2nnc(C)s2)cc1 (configuration not stated),.,.,.,.,.,/,/,/,/
O=C1/C(=C\c2ccc([N+](=O)[O-])cc2)CCc2ccccc21,.,.,.,.,.,/,/,/,/
COCC(=O)N1CCC(Oc2ccc(C(=O)NCc3cnc(C)cn3)cc2)CC1,/,.,.,.,.,/,/,/,/
CC1(C)CC(=O)C(C=Nc2ccc(N)cc2)=C(O)C1,.,54,.,36,.,.,.,.,.
Cc1ccccc1C=NNC(=O)c1cccnc1,/,/,.,/,/,/,/,/,/
